CRFR2-BP antag – antagonists of CRF-binding protein/CRF-R2 receptor complex; HEK293 CRF-R2/CRF-BP, CRF-induced calcium fluorescence; inhibition, % at 11.8 µM; actives 0.59% (n = 350,000);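 active = inhibition of the ligand-induced calcium signal above about 50% at the single tested concentration, limit read from the data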
TRPML3 agonist – human mucolipin-3 channel agonism. activation, % at 3 µM. actives 0.29% (n = 220,000). HEK293 TRPML3-YFP, Fluo-8 calcium fluorescence; 100% = the carbachol control signal. Q8TDD5;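 active = activation above its plate's cutoff, the mean activation of the plate's test wells plus 3 SD, cut at about 12% in these data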;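 note: 0% = DMSO only wells and 100% = carbachol wells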
Target sequence (Q8TDD5 whole entry, looked up): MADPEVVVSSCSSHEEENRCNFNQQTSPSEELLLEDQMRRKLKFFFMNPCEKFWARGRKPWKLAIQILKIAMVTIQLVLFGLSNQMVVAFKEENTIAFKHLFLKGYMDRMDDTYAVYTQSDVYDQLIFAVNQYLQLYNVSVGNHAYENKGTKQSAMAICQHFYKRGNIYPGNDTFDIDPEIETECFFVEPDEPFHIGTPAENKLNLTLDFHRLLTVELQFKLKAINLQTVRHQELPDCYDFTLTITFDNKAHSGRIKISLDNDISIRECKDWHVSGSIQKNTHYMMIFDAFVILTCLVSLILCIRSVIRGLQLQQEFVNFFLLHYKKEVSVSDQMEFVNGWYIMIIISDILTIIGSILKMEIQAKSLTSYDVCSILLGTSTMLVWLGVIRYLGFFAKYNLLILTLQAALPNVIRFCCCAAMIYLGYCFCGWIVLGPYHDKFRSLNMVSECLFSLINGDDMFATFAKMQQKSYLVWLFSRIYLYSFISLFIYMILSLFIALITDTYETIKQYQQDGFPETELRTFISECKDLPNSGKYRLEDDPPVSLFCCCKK
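system = HEK293 cells stably carrying human TRPML3-YFP | doses = one concentration, 3 µM nominal, 0.3% DMSO | timing = dye loading 1 h 37 °C then 30 min ambient, 125 s read | detection = Fluo-8 calcium dye fluorescence, ex 470-495, em 515-575 nm | benchmarks = high control carbachol 87 µM, low control DMSO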
zfTRPN1 agonist – zebrafish TRPN1 (NompC) channel agonism; HEK293 zebrafish TRPN1-YFP, Fluo-8 calcium fluorescence; 100% = response to 87 µM carbachol; activation, % at 3 µM; actives 0.18% (n = 220,000); AID 1424;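 active = activation above its plate's cutoff, the mean activation of test wells on that plate plus 3 SD, cut at about 19% in these data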;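 note: 0% = DMSO alone and 100% = 87 µM carbachol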
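Material – zebrafish TRPN1-YFP in HEK293 cells · Doses – 3 µM single point · Schedule – dye 1 h 37 °C plus 30 min RT · Signal – Fluo-8 calcium fluorescence, excitation 470-495 nm, emission 515-575 nm · Read-out – % activation versus carbachol response · Control set – carbachol high, DMSO low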
CRFBP-R2 agonist – CRF-BP/CRF-R2 complex agonism; HEK293 CRF-R2/CRF-BP, calcium dye fluorescence (FLIPR); percent of saturating CRF peptide response; activation, % at 13.2 µM; actives 0.46% (n = 350,000); AID 588473;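 active = activation of at least 50%, plus an integration ratio under a set limit after plate pattern correction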;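 note: plate controls were neutral control wells without compound for no effect and CRF at EC100 for full effect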
Active calls of the source: *; . = not tested or not shown. A selection: hits, their analogues and other compounds. The true share with any hit is near 1.2%.

SMILES	CRFR2-BP antag	TRPML3 agonist	zfTRPN1 agonist	CRFBP-R2 agonist
COc1ccc(C2Nc3ccccc3C(=O)N2c2ccccc2)cc1CSc1ccccn1 (stereo not given)	58*	-1	-1	1
COc1ccccc1-n1c(=S)sc2c(=O)n(Cc3ccco3)c(SC)nc21	60*	0	-1	3
Cc1cccc(Nc2nc(N3CCN(C)CC3)nc(N)c2[N+](=O)[O-])c1	-29	1	1	-1
CCN(CC)c1ccc2cc(NC(=O)CCC(=O)O)c(=O)oc2c1	-80	2	4	88*
O=C(NCc1cccs1)Nc1cccs1	-12	0	0	-2
O=C(Oc1ccccc1)c1ccc(NC(=O)c2ccco2)cc1	79*	2	2	-3
CN(NC(=O)Nc1ccccc1)c1cnn(C)c(=O)c1Cl	120*	1	1	3
CC1C(=O)N(Cc2cn(CCC3OCCCO3)nn2)CCS(=O)(=O)N1Cc1ccc(-c2ccc(Cl)cc2)cc1 (stereo not given)	52*	.	.	0
COCC1=C(C(=O)OC(C)OC(=O)OC(C)C)N2C(=O)[C@@H](NC(=O)/C(=N\OC)c3csc(N)n3)[C@H]2SC1 (stereo not given in full)	8	.	.	2
CCCCn1c(NC(=O)c2ccc(Br)o2)c(S(=O)(=O)c2ccccc2)c2nc3ccccc3nc21	78*	0	0	17
O=C(N/N=C/c1c(O)n(-c2ccc(Cl)cn2)c(=O)c2ccccc12)c1ccncc1	-68	1	2	55*
COc1cccc(Oc2ccc(OC)cc2C(=O)O)c1	74*	1	-1	4
CN(Cc1nc(-c2ccccn2)no1)S(=O)(=O)c1ccc(Cl)cc1	-128	1	0	54*
COc1cc(/C=C/C(=O)c2ccc3c(c2)OCO3)cc(Cl)c1O	-122	.	.	135*
Cc1ccc(C)c(-n2c(CNC(=O)c3ccco3)nnc2SCC(=O)Nc2nccs2)c1	3	0	0	0
CCCOc1ccc(NC(=O)C2CC(=O)N(C(C)C)C2)cc1 (stereo not given)	7	1	0	-1
O=c1oc2ccccc2cc1-c1nc2c(s1)CCc1ccccc1-2	-66	0	0	22
CSc1ccc(/C=C(\C#N)C(=O)NC2CCCCC2)cc1	-48	1	1	-1
COc1ccc(S(=O)(=O)N2CC(C)N(S(=O)(=O)c3ccc(OC)cc3)CC2C)cc1 (stereo not given)	8	.	.	4
CCCn1c(C(CO)Nc2nc(C)cs2)nc2ccccc21 (stereo not given)	-1	.	.	0
O=C(Nc1cc(C(F)(F)F)ccc1Cl)c1cccnc1	-64	.	.	106*
CN(C)c1ccc(C=C2C(=O)OC(C)(C)OC2=O)cc1	52*	1	0	1
Cc1ccsc1/C=N/NC(=O)c1ccco1	-3	1	1	-1
CCn1cc(C(=O)N2CCCCC2)c(=O)c2cc(S(=O)(=O)N3CCC(C)CC3)ccc21	8	0	-1	-2
Cc1ccc(NC(=O)COC(=O)CCc2c[nH]c3ccccc23)c(C)c1	54*	.	.	-2
SMILES	CRFR2-BP antag	TRPML3 agonist	zfTRPN1 agonist	CRFBP-R2 agonist
O=C(N/N=C\c1c(O)ccc2ccccc12)c1ccc(O)cc1	-3	.	.	4
Cc1cccc(NC(=O)CSCC(=O)N(C)CC(=O)Nc2cccc(F)c2)c1	1	.	.	0
O=C(NCc1csc(-c2cccs2)n1)c1ccccc1	77*	-1	1	0
CCOc1ccc(N=Nc2c(=O)[nH]n3c(=O)c4c([nH]c23)CCCC4)cc1	51*	0	0	-6
COC1=C/C(=C/c2c(N)n3nc(-c4ccc(C)cc4)sc3nc2=O)C=CC1=O	-226	0	-1	195*
O=C(c1ccco1)N1N=C(c2cccs2)CC1c1ccccc1O (stereo not given)	93*	.	.	-9
CC(C)CNS(=O)(=O)c1cc(C(=O)N2CCOCC2)c(Cl)cc1Cl	3	1	0	1
CCOC(=O)CN1C(=O)N[C@@H](CCc2ccccc2)C(C(=O)OC)=C1C	-2	.	.	4
CCN(CC)S(=O)(=O)c1ccc(/C=C/C(=O)Nc2ccc(Br)cc2F)cc1	-24	4	6	-3
COc1cc(/C=C(\C#N)C(=O)Nc2ccc3c(c2)OCCO3)ccc1O	73*	0	4	11
CCOc1ccccc1C(=O)NCCCN1CCN(CCCNC(=O)c2ccccc2OCC)CC1	-20	0	-2	-1
Cc1ccc(S(=O)(=O)/N=C2/NC(=O)/C(=C/c3cccnc3)S2)cc1	26	0	1	1
CCNC(=O)CN(c1ccccc1OC)S(=O)(=O)c1cccs1	3	1	1	-1
COc1ccc(CN(C(=O)c2nsc(Cl)c2Cl)C(C(=O)NC2CCCC2)c2ccc(OC)cc2)cc1 (stereo not given)	-10	-1	-2	53*
O=[N+]([O-])c1ccc(Oc2ccc(S(=O)(=O)Nc3ccccc3)cc2)cc1	-35	9	21*	34
CC1C(=O)C(C)C(c2ccccc2)N(N=O)C1c1ccccc1 (stereo not given)	14	.	.	-1
Cc1cccc(C)c1NC(=O)c1sccc1SCc1cccc(C(F)(F)F)c1	71*	6	2	12
CC(C)/C=C1\CC/C(=C\c2ccc(N(C)C)cc2)C1=O	-191	8	22*	166*
COc1ccc(S(=O)(=O)N(CC(C)C)C2CCS(=O)(=O)C2)cc1OC (stereo not given)	71*	.	.	0
Cc1cccn2c(=O)nc(SCC(=O)Nc3cccc4ccccc34)nc12	9	.	.	-1
CC(=O)c1cccc(NC(=O)CCCOc2ccc(C)cc2)c1	19	1	1	-5
CN(Cc1cccc(Cl)c1)C(=O)C1CCC(=O)N(C2CC2)C1 (stereo not given)	81*	.	.	0
COc1cccc(C(=O)/C=C/Nc2ccc(S(=O)(=O)Nc3ncccn3)cc2)c1	-4	1	0	0
COc1ccccc1NC(=O)c1sc2nc(Cc3ccccc3)cc(C(F)(F)F)c2c1N	-66	1	-1	58*
O=C(CSc1ncnc2sc3c(c12)CCC3)N1CCOCC1	-2	.	.	0
COc1ccc(Cl)cc1C(=O)CSc1nnnn1C1CCCCC1	-11	5	-1	1
COc1ccc(S(=O)(=O)N(c2onc(C)c2Cl)S(=O)(=O)c2ccc(OC)cc2)cc1	51*	0	0	-2
O=C(CCC1CCCC1)NNC(=O)COc1ccc(Br)cc1	0	.	.	-1
CCc1cc2cccc(C)c2nc1SCC(=O)N1CCN(C(=O)c2ccco2)CC1	-6	0	-1	2
COc1ccc(/C=C/c2nc(N)nc(-c3ccccc3O)n2)cc1	0	0	0	-2

Assay outcomes: PubChem BioAssay, several laboratories
